Data from ChEMBL document CHEMBL1938337, “Discovery of novel, potent, and selective inhibitors of 3-phosphoinositide-dependent kinase (PDK1)” (J Med Chem, 2011).

Legend:
[1] = biological target: Epidermal growth factor receptor (Homo sapiens) (UniProt P00533); experiment: Inhibition of EGFR at 1 uM
[2] = biological target: T1, 3-phosphoinositide-dependent protein kinase 1 (Homo sapiens, UniProt O15530); experiment: Inhibition of PDK1-mediated AKT1 phosphorylation at T308 in human A549 cells after 2 hrs by ELISA; assay type: cell-based
T1 sequence (O15530 whole entry): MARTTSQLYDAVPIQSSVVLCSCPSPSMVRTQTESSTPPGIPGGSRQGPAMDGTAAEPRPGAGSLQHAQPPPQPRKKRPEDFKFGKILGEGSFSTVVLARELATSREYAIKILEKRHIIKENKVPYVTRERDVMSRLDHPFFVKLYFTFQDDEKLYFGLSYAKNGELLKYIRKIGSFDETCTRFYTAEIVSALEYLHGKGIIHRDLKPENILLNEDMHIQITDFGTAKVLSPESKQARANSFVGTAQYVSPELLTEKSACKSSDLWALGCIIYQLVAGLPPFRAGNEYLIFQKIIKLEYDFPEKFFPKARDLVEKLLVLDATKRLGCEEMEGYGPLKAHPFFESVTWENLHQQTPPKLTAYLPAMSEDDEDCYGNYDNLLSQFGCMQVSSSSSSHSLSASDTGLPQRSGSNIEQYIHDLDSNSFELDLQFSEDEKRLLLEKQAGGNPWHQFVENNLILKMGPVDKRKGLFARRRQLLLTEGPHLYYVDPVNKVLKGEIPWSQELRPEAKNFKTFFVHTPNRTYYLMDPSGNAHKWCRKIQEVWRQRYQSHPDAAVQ
Summary of the method: (§1)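 Cells seeded at 50,000 per well and left to adhere overnight. Inhibitor was added as a 3-fold serial dilution from 0.0169 nM to 10 μM for 2 h, then cells were lysed. Lysates were tested in a commercial pAKT-T308 sandwich ELISA per the kit protocol. IC50 from duplicates, each run repeated at least twice.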

[3] = Inhibition of recombinant GST-tagged P70S6K using 5FAM-KRSRTRTDSYSAGQ-COOH as substrate by fluorescence based assay
Summary of the method: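 GST-tagged P70S6K (a.a. 1-421) at 5 nM, 50 μM ATP, 5 μM 5FAM-peptide. Product separated from substrate by charge (electrophoretic mobility shift, −2500/−500 V). Duplicates, nonlinear regression fit.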

[4] = biological target: T1, 3-phosphoinositide-dependent protein kinase 1; experiment: Inhibition of PDK1-mediated AKT1 phosphorylation at T308 in human SKOV3 cells after 2 hrs by ELISA; assay type: cell-based, SK-OV-3; summary of the method: as §1
[5] = Inhibition of p38 at 1 uM
[6] = biological target: Calcium/calmodulin-dependent protein kinase type II subunit alpha (Homo sapiens) (UniProt Q9UQM7); experiment: Inhibition of CAMK2A at 1 uM
Chain of Calcium/calmodulin-dependent protein kinase type II subunit alpha (Homo sapiens) (Q9UQM7 whole entry): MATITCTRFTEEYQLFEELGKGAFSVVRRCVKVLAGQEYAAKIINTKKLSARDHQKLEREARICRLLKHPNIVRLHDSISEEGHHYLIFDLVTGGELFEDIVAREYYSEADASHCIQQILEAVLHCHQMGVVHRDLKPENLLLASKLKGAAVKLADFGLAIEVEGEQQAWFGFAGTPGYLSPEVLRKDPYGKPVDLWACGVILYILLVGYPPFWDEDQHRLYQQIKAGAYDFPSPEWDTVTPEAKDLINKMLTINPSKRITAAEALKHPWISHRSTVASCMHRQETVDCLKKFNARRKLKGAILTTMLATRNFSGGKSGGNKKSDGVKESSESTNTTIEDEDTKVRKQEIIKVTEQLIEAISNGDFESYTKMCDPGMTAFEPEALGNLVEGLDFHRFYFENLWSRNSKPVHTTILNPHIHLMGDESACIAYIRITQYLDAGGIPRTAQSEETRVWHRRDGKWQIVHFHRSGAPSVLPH

[7] = biological target: T2, Serine/threonine-protein kinase Nek2 (Homo sapiens) (UniProt P51955); experiment: Inhibition of NEK2 at 1 uM
T2 sequence (whole entry): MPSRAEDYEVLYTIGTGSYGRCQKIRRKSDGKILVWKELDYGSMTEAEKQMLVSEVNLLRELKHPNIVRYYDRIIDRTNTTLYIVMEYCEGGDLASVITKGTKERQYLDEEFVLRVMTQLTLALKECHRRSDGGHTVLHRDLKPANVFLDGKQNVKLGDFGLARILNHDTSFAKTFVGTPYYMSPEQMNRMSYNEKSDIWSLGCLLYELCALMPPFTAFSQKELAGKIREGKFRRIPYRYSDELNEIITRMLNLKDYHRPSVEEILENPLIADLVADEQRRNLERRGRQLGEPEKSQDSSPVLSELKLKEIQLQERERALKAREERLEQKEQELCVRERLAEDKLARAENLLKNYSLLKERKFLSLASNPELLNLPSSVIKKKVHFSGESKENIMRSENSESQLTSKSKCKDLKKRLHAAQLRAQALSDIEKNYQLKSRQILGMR

[8] = biological target: High affinity nerve growth factor receptor (Homo sapiens, UniProt P04629); experiment: Inhibition of TrkA
Chain of High affinity nerve growth factor receptor (P04629 whole entry): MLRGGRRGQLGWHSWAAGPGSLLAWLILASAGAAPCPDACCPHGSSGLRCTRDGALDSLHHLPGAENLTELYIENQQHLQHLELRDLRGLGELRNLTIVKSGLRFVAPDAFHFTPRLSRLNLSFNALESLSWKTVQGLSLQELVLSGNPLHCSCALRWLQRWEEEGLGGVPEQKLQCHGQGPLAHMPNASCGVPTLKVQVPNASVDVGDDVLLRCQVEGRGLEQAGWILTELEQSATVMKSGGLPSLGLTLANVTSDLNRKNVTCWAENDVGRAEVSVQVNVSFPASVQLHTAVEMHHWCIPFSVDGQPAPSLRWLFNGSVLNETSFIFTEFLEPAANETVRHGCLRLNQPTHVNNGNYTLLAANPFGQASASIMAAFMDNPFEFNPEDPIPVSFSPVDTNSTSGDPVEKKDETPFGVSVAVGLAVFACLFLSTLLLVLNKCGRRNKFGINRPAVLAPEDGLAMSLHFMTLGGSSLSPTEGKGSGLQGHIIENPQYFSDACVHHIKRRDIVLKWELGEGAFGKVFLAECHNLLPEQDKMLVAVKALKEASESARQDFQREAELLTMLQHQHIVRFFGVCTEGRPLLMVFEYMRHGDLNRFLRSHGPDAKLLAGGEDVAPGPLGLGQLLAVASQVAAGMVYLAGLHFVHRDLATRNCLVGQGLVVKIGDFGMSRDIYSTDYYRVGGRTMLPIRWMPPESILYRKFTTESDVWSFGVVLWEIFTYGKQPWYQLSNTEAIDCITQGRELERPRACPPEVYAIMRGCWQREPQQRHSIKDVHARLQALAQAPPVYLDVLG

[9] = biological target: Serine/threonine-protein kinase MARK1 (Homo sapiens, UniProt Q9P0L2); experiment: Inhibition of MARK1
Chain of Serine/threonine-protein kinase MARK1 (Q9P0L2 whole entry): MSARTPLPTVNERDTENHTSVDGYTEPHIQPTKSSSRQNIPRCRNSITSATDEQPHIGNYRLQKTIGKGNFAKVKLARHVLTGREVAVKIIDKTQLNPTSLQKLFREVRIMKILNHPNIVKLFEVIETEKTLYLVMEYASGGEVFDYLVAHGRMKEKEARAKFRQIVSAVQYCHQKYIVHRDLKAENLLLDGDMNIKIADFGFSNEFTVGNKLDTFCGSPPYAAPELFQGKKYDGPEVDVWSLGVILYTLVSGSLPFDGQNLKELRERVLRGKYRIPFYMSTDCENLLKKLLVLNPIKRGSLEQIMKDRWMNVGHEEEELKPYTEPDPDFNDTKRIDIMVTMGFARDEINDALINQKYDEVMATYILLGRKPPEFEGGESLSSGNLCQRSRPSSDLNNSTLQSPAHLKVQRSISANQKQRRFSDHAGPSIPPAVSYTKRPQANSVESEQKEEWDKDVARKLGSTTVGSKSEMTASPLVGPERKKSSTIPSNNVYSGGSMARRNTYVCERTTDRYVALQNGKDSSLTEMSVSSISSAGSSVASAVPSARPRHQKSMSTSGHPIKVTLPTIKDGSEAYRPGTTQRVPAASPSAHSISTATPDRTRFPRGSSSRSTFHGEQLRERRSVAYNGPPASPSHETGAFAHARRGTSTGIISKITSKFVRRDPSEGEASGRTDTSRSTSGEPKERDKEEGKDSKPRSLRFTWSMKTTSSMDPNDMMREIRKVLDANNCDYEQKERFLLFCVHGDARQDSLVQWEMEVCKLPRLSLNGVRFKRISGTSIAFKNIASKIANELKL

[10] = biological target: T3, Serine/threonine-protein kinase 3 (Homo sapiens) (UniProt Q13188); experiment: Inhibition of STK3 at 1 uM
T3 sequence (whole entry): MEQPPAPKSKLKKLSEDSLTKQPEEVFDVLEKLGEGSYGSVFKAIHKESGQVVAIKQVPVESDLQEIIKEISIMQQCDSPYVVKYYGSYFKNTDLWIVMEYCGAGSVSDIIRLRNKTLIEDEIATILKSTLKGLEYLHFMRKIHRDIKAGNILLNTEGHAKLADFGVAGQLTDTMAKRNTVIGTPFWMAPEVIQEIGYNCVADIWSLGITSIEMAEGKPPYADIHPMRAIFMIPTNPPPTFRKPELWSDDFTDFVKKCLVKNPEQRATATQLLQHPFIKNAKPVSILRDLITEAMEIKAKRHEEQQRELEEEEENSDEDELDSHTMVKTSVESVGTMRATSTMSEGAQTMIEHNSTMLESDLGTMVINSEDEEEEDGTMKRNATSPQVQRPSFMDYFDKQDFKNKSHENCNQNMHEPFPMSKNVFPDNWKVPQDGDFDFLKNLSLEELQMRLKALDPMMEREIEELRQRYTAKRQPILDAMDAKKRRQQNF

[11] = biological target: Glycogen synthase kinase-3 beta (Homo sapiens, UniProt P49841); experiment: Inhibition of GSK3B at 1 uM
Chain of Glycogen synthase kinase-3 beta (P49841 whole entry, looked up): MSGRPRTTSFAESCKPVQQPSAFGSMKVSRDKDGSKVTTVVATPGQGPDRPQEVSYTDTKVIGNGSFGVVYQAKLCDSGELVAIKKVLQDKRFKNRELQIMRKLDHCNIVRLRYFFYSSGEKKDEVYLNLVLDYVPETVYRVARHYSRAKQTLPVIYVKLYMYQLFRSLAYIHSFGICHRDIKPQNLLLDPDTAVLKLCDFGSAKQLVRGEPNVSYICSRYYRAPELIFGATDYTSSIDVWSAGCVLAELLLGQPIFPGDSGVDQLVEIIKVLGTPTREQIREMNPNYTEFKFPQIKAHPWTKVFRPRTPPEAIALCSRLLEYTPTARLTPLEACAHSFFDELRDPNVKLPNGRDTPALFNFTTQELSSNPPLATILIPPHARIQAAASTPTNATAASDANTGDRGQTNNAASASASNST

[12] = biological target: MAP kinase-activated protein kinase 2 (Homo sapiens) (UniProt P49137); experiment: Inhibition of MAPKAPK2 at 1 uM
Chain of MAP kinase-activated protein kinase 2 (Homo sapiens) (P49137 whole entry, looked up, canonical isoform): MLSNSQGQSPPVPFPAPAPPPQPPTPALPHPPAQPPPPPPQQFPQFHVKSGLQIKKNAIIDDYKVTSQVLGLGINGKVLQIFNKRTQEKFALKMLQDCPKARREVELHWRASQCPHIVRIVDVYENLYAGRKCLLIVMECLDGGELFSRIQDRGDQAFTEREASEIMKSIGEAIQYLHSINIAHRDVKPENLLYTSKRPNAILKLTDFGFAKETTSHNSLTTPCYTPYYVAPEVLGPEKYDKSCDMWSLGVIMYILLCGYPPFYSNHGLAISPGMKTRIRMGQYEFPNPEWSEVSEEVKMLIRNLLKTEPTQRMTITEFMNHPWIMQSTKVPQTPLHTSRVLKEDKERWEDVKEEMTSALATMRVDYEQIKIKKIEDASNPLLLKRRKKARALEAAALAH

[13] = biological target: Casein kinase I isoform alpha (Homo sapiens) (UniProt P48729); experiment: Inhibition of CSNK1A1 at 1 uM
Chain of Casein kinase I isoform alpha (Homo sapiens) (P48729 2-337 limits assumed): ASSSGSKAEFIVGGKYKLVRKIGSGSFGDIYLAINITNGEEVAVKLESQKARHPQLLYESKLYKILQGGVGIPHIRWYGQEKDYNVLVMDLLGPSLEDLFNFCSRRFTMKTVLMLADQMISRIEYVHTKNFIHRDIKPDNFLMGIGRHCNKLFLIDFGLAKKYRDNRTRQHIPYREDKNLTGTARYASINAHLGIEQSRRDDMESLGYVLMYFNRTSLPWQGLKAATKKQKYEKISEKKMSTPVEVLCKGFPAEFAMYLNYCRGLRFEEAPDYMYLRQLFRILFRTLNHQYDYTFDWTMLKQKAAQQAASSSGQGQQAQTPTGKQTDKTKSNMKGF

NCI-H460 = experiment: Antiproliferative activity against human H460 cells after 72 hrs by resazurin reduction assay; assay type: functional, cell-based; settings: NCI-H460, 72 h
Summary of the method: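 Cells seeded at 3,000 per well, left to adhere overnight, then given inhibitor as a 3-fold serial dilution from 0.0169 nM to 10 μM. After 72 h, 250 μg/mL resazurin was added, followed by 6 h more at 37 °C. Fluorescence was read at ex 560 / em 590 nm.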

[14] = biological target: T4, Aurora kinase A (Homo sapiens) (UniProt O14965); experiment: Inhibition of STK6 at 1 uM
T4 sequence (whole entry): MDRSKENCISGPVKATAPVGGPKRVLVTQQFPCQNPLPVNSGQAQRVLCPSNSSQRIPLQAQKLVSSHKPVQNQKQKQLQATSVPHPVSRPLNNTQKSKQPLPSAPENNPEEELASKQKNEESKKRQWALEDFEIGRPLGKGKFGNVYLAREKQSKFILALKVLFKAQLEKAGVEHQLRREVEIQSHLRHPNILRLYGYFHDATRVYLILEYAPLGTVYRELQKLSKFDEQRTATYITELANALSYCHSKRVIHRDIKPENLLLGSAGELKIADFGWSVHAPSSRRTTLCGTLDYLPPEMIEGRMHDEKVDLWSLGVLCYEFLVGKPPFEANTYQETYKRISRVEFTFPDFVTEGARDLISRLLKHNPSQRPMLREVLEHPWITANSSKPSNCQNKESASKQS

[15] = biological target: Fibroblast growth factor receptor 1 (Homo sapiens) (UniProt P11362); experiment: Inhibition of FGFR1 at 1 uM

Chain of Epidermal growth factor receptor (Homo sapiens) (P00533 whole entry): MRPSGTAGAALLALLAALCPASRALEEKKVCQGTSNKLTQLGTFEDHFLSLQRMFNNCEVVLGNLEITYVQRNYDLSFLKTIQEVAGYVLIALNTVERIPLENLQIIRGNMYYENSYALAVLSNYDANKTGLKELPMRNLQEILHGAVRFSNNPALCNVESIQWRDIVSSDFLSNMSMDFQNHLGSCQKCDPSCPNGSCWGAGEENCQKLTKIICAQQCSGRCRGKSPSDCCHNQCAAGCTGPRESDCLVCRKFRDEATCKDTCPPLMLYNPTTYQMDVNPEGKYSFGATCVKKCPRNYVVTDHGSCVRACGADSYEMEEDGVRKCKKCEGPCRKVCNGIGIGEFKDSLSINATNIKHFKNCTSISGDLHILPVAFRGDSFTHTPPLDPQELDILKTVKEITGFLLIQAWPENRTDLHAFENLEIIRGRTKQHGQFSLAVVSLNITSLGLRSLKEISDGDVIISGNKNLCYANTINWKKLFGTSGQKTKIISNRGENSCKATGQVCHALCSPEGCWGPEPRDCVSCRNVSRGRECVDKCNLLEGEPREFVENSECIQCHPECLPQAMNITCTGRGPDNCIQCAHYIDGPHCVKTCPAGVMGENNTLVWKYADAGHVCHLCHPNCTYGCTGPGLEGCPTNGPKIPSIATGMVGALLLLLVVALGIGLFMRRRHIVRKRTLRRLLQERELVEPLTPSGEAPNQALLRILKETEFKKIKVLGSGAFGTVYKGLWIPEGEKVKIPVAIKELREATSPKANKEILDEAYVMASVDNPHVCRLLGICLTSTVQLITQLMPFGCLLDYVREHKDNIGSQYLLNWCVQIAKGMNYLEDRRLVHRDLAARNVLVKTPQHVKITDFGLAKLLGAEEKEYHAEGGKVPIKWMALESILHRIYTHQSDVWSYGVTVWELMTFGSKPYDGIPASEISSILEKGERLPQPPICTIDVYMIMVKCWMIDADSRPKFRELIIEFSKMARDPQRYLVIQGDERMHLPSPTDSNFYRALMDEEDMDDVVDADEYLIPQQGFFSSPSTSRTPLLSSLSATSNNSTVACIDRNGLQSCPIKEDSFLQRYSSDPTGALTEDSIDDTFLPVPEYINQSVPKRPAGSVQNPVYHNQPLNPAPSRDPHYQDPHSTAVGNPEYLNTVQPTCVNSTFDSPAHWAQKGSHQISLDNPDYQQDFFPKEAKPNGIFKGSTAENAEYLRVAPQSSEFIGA

Row | inhibition [1] | IC50 [2] | Ki [3] | IC50 [4] | inhibition [5] | inhibition [6] | inhibition [7] | IC50 [8] | IC50 [9] | inhibition [10] | inhibition [11] | inhibition [12] | inhibition [13] | EC50 (NCI-H460) | inhibition [14] | inhibition [15] | Compound
1 | 7% | 50 nM | 890 nM | 70 nM | 6% | 62% | 3% | 200 nM | 110 nM | 13% | 66% | 6% | 7% | 700 nM | 81% | 17% | CC(C)n1cc(C(=O)c2cncc(N[C@@H]3CCN(C=O)[C@@H]3c3ccc(F)cc3)n2)c2c(N)ncnc21
2 | -2% | 300 nM | 3600 nM | 200 nM | 0% | 32% | -3% | 910 nM | 1300 nM | 0% | 42% | 6% | 7% | 1700 nM | 54% | 6% | CC(=O)N1CC[C@@H](Nc2cncc(C(=O)c3cn(C(C)C)c4ncnc(N)c34)n2)[C@H]1c1ccccc1
3 | 1% | 80 nM | 10000 nM | 70 nM | -1% | 73% | -2% | 620 nM | 590 nM | 12% | 76% | 2% | 4% | 1900 nM | 80% | 7% | CC(=O)N1CC[C@@H](Nc2cncc(C(=O)c3cn(C(C)C)c4ncnc(N)c34)n2)[C@H]1c1ccc(F)cc1
